For assay [1], the system named is Rattus norvegicus. The assay is described as follows: Antihypertensive activity in spontaneously hypertensive rats (SHR) measured by percentage fall in arterial pressure (AP) at 25 mg/kg administered intraperitoneally at 24 h;No significance. Format: functional, organism-based. Also noted: dose 25 mg/kg. The following applies: Artery. In outline: (§1)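 Unanesthetized Okamoto-strain SHR, male and female, 8 weeks old, 300–350 g, systolic pressure ≥190 mmHg, heart rate 400–650 beats/min; five animals per dose. Given ip at 2.5 mL/kg, dissolved or suspended in normal saline or saline with 0.2% (carboxymethyl)cellulose and 1.0% Tween 80. Tail AP and CR recorded by mechanical transduction at set times; reported as percentage fall from control.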

The species named for assay [2] is Homo sapiens. The assay is described as follows: In vitro inhibition of platelet aggregation induced by […] (PRP incubated for 5 minutes at 37 degree C) at 10e-5 M;NS means no significance. Format: functional.
The subject of assay [3] is Rattus norvegicus. The assay is described as follows: Antihypertensive activity in spontaneously hypertensive rats (SHR) measured by percentage fall in arterial pressure (AP) at 25 mg/kg administered intraperitoneally at 1 h;No significance. In kind it is functional, organism-based. As to conditions: Artery. Also noted: dose 25 mg/kg. The procedure, abridged: as §1
For assay [4], the species on record is Homo sapiens. The assay is described as follows: In vitro inhibition of platelet aggregation induced by AA (PRP incubated for 60 minutes at 37 degree C) at 10e-5 M;NS means no significance. In kind it is functional. The procedure, abridged:
(§2)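 Human venous blood anticoagulated with 3.8% sodium citrate (1:9). PRP from centrifugation at 800 rpm for 10 min at room temperature. Count adjusted with PPP to […]. Compound in saline with 10% ethylene glycol is added to PRP and incubated at 37 °C before the agonist. Agonists: ADP 2×10^-5 M, AA 0.6 mM, PGH2 2.8 μM, adrenaline 0.6 μM. Born absorbance aggregometry; n = 5.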

Assay [5] has as its system Rattus norvegicus. The assay is described as follows: Antihypertensive activity in spontaneously hypertensive rats (SHR) measured by percentage fall in arterial pressure (AP) at 25 mg/kg administered intraperitoneally at 5 h;No significance. Further details: dose 25 mg/kg. The following applies: Artery. In kind it is functional, organism-based. In outline:
as §1

The subject of assay [6] is Rattus norvegicus. The assay is described as follows: Antihypertensive activity in spontaneously hypertensive rats (SHR) measured by percentage fall in cardiac rhythm (CR) at 25 mg/kg administered intraperitoneally at 1 h. Format: functional, Heart. As to conditions: route intraperitoneal. In outline: as §1
The test system of assay [7] is Rattus norvegicus. The assay is described as follows: Antihypertensive activity in spontaneously hypertensive rats (SHR) measured by percentage fall in arterial pressure (AP) at 25 mg/kg administered intraperitoneally at 3 h;No significance. In kind it is functional, organism-based. Also noted: dose 25 mg/kg. The following applies: Artery. The procedure, abridged: as §1

For assay [8], the species on record is Homo sapiens. The assay is described as follows: In vitro inhibition of platelet aggregation induced by ADP-II (PRP incubated for 5 minutes at 37 degree C) at 10e-5 M;No significance. In kind it is functional. In outline: as §2
The species named for assay [9] is Homo sapiens. The assay is described as follows: In vitro inhibition of platelet aggregation induced by ADP-II (PRP incubated for 60 minutes at 37 degree C) at 10e-5 M. In kind it is functional. The following applies: 1 h. The procedure, abridged: as §2
Assay [10] concerns Rattus norvegicus. The assay is described as follows: Antihypertensive activity in spontaneously hypertensive rats (SHR) measured by percentage fall in cardiac rhythm (CR) at 25 mg/kg administered intraperitoneally at 3 h;No significance. The following applies: Heart. In kind it is functional, organism-based. Further details: dose 25 mg/kg. In outline:
(§3)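 Conscious SHR (Okamoto strain), 8 weeks old, male and female, 300–350 g, systolic BP ≥190 mmHg, CR 400–650 beats/min. Given ip or po at 2.5 mL/kg in normal saline or saline with 0.2% (carboxymethyl)cellulose and 1.0% Tween 80. Tail AP and CR recorded by mechanical transduction at 1, 3, 5 and 24 h, five animals per dose. Effect expressed as % fall versus control.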

For assay [11], the system named is Rattus norvegicus. The assay is described as follows: Antihypertensive activity in spontaneously hypertensive rats (SHR) measured by percentage fall in cardiac rhythm (CR) at 25 mg/kg administered intraperitoneally at 5 h;No significance. In kind it is functional, organism-based. Further details: dose 25 mg/kg. The following applies: Heart. In outline: as §3

Assay [12] relates to Rattus norvegicus. The assay is described as follows: Antihypertensive activity in spontaneously hypertensive rats (SHR) measured by percentage fall in cardiac rhythm (CR) at 25 mg/kg administered intraperitoneally at 24 h;No significance. Format: functional, organism-based. Also noted: dose 25 mg/kg. The following applies: Heart. The procedure, abridged:
as §1

Assay [13] concerns Rattus norvegicus. The assay is described as follows: Antihypertensive activity in spontaneously hypertensive rats (SHR) measured by percentage fall in cardiac rhythm (CR) at 5 mg/kg administered intraperitoneally at 5 h;No significance. Format: functional, organism-based. Also noted: dose 5 mg/kg. As to conditions: Heart. The procedure, abridged:
as §3

In assay [14] the test system is Rattus norvegicus. The assay is described as follows: Antihypertensive activity in spontaneously hypertensive rats (SHR) measured by percentage fall in cardiac rhythm (CR) at 25 mg/kg administered perorally at 5 h;No significance. In kind it is functional, organism-based. Also noted: dose 25 mg/kg. As to conditions: Heart. The procedure, abridged:
as §3

The species named for assay [15] is Homo sapiens. The assay is described as follows: No significance in vitro inhibition of platelet aggregation induced by ADP-II (PRP incubated for 60 minutes at 37 degree C) at 10e-5 M;No significance. Format: functional. In outline:
as §2

Assay [16] deals with Rattus norvegicus. The assay is described as follows: Antihypertensive activity in spontaneously hypertensive rats (SHR) measured by percentage fall in cardiac rhythm (CR) at 25 mg/kg administered perorally at 24 h;No significance. Format: functional, organism-based. Also noted: dose 25 mg/kg. The following applies: Heart. In outline:
as §3

The subject of assay [17] is Rattus norvegicus. The assay is described as follows: Antihypertensive activity in spontaneously hypertensive rats (SHR) measured by percentage fall in arterial pressure (AP) at 25 mg/kg administered intraperitoneally at 24 h; No significance. Further details: dose 25 mg/kg. The following applies: Artery. In kind it is functional, organism-based. In outline: as §1
The subject of assay [18] is Rattus norvegicus. The assay is described as follows: Antihypertensive activity in spontaneously hypertensive rats (SHR) measured by percentage fall in arterial pressure (AP) at 1 mg/kg administered intraperitoneally at 24 h;No significance. In kind it is functional, organism-based. Further details: dose 1 mg/kg. The following applies: Artery. The procedure, abridged: as §1

The test system of assay [19] is Rattus norvegicus. The assay is described as follows: Antihypertensive activity in spontaneously hypertensive rats (SHR) measured by percentage fall in cardiac rhythm (CR) at 5 mg/kg administered intraperitoneally at 24 h;No significance. Format: functional, organism-based. Also noted: dose 5 mg/kg. The following applies: Heart. The procedure, abridged:
as §3

For assay [20], the species on record is Homo sapiens. The assay is described as follows: In vitro inhibition of platelet aggregation induced by ADP-II (PRP incubated for 5 minutes at 37 degree C) at 10e-5 M; No significance. In kind it is functional. The procedure, abridged:
as §2

Assay [21] is filed under the species Homo sapiens. The assay is described as follows: In vitro inhibition of platelet aggregation induced by AA (PRP incubated for 60 minutes at 37 degree C) at 10e-5 M; No significance. Format: functional. The procedure, abridged:
as §2

Assay [22] deals with Rattus norvegicus. The assay is described as follows: Antihypertensive activity in spontaneously hypertensive rats (SHR) measured by percentage fall in arterial pressure (AP) at 1 mg/kg administered intraperitoneally at 5 h;No significance. In kind it is functional, organism-based. Further details: dose 1 mg/kg. The following applies: Artery. The procedure, abridged: as §1

The species named for assay [23] is Homo sapiens. The assay is described as follows: In vitro inhibition of platelet aggregation induced by […] (PRP incubated for 5 minutes at 37 degree C) at 10e-5 M; No significance. Format: functional.
The subject of assay [24] is Rattus norvegicus. The assay is described as follows: Antihypertensive activity in spontaneously hypertensive rats (SHR) measured by percentage fall in arterial pressure (AP) at 1 mg/kg administered intraperitoneally at 3 h;No significance. Format: functional, organism-based. Further details: dose 1 mg/kg. As to conditions: Artery. The procedure, abridged:
as §1

The record followed here is ChEMBL document CHEMBL1123757, “Selective thromboxane synthetase inhibitors and antihypertensive agents. New derivatives of 4-hydrazino-5H-pyridazino[4,5-b]indole, 4-hydrazinopyridazino[4,5-a]indole, and related compounds” (J Med Chem, 1987).

SMILES strings stand for the structures.

As usually defined, the inhibition is the percentage by which the read-out fell short of the control. Consider `CCOc1ccc2[nH]c3c(O)nncc3c2c1`, for which the “Decrease in AP” value in assay [1], in assay [3] and in [11] was “No significant values” throughout. Also, the inhibition entry is “no significance” in [2], “No significant values” in assay [4], “No significant values” in assay [7] and “No significant values” in [8]. Further, the “Decrease in CR” value in assay [5] was “No significant values”; in assay [6], 6%; in assay [10], “No significant values”; in assay [12], “No significant values”. This compound also gave an inhibition at 10 µM in assay [9] of 100%.

With `NNc1[nH]ncc2c3cc(OCc4ccccc4)ccc3nc1-2`, the “Decrease in CR” value in [13], in assay [14], in assay [16] and in assay [19] was “No significant values” in each case. The inhibition result in [15], in assay [20], in [21] and in [23] was “No significant values” throughout. For the same compound, the “Decrease in AP” value in assay [17], in [18], in assay [22] and in assay [24] was “No significant values” throughout.
